Screens (PubChem)
This is a sample that favours compounds with a hit; in the whole collection about 2.3% have one here.
TRPC6 act = activates the mouse TRPC6 cation channel. HEK293-TRPC6 membrane potential dye fluorescence; hits give high values. B-score at 10 µM. hit rate 0.13% among 310,000;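 active = B-score of the integrated fluorescence ratio above library mean plus 3 SD, and starting fluorescence ratio within library mean plus 5 SD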;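 note: higher score means more depolarization so channel activation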
TRPC4 potent = allosteric potentiators of mouse TRPC4 channel | HEK293 TRPC4beta/mu-opioid, DAMGO EC20, Fluo-4 Ca2+ flux; hits give high values | B-score at 10 µM | hit rate 0.42% among 310,000;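 active = B-score of calcium response area above 5 SD of library B-scores, with initial fluorescence ratio within 5 SD of library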;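 note: B-score of integrated fluorescence ratio over time as area under calcium response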
TRPC4 block = TRPC4 (mouse) channel inhibition; Q9QUQ5; HEK293 TRPC4beta/mu-opioid, DAMGO-evoked Fluo4 calcium flux; hits give low values; B-score at 10 µM; hit rate 0.39% among 300,000;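 active = B-score over 3 SD under the library average, no early fluorescence shift, positive overall ratio signal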
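Assay system: Stable TRPC4beta/mu-opioid receptor HEK293 cells | Reagent: DAMGO in two steps, submaximal then maximal | Compound dosing: Single concentration per test compound | Signal: Fluo4 Ca2+ flux fluorescence | Evaluation: Per-well B score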
TRPC6 inh = inhibitors of mouse TRPC6 channel; Q61143; hit rate 1.1% among 310,000; B-score at 10 µM; HEK293-TRPC6, membrane potential dye, ACh-evoked depolarization; hits give low values;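 active = B-score under library mean minus 3 SD, initial fluorescence not abnormally high, positive integrated signal ratio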;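 note: B-score derived from integrated fluorescence ratio over the kinetic read; more negative B-score means stronger inhibition of depolarization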
TRPC4 act = activators of mouse TRPC4 channel; Q9QUQ5; B-score at 10 µM; AID 2237; hit rate 0.49% among 310,000; HEK293 TRPC4beta/mu-opioid, Fluo4 calcium fluorescence; hits give high values;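 active = B-score above 5 SD of library B-scores, and initial fluorescence ratio not above library mean plus 5 SD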;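 note: positive B-score marks a calcium rise read as TRPC4 activation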
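System: HEK293 cells stably co-expressing mouse TRPC4beta and mu-opioid receptor; Schedule: Fluo4 dye loading 45 min at room temperature, 110 s recording; Detection: Fluo4 fluorescence, kinetic; Evaluation: B-scored integrated calcium fluorescence ratio; Controls: buffer (low) and maximal DAMGO (high).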
The depositor's hits bear a star; i = inactive.

SMILES	TRPC6 act	TRPC4 potent	TRPC4 block	TRPC6 inh	TRPC4 act
O=C(OC1C2CCC1C1CN(CCc3ccccc3)CC12)c1ccccc1 (centres undefined)	i	i	-6*	i	i
CCOC(=O)C1CCN(c2cc3c(cc2NC(=O)c2ccccc2Br)n(C)c(=O)n3C)CC1	i	i	i	i	i
CC(C)Oc1ccc(C(=O)OCC(=O)N2CCCc3ccccc32)cc1	i	i	i	i	i
N#Cc1ccc(CN2C=NS(=O)(=O)c3ccccc32)cc1	i	i	i	i	i
COc1ccccc1N(C(=O)c1snc(C(N)=O)c1N)C(C(=O)NC1CCCC1)c1ccc2ncccc2c1 (centres undefined)	i	i	-6*	i	i
CCc1ccc(S(=O)(=O)N/N=C\c2ccc3c(c2)OCO3)cc1	i	i	i	i	i
CC(=O)N1CCN(c2ccc(S(=O)(=O)NCCN(C(C)C)C(C)C)cc2[N+](=O)[O-])CC1	i	i	i	i	i
COc1ccc(CNCc2ccc3c(c2)OCO3)cc1Br	i	i	i	i	43*
Cc1ccc(-c2nc3ncccn3c2NC2CCCC2)o1	i	i	i	i	i
Cc1ccc(NS(=O)(=O)c2ccc(C(=O)NCc3ccccn3)cc2)cc1	i	i	i	i	44*
O=C(NCCCN1CCCC1=O)c1sc2ccccc2c1Cl	i	i	i	i	i
CCN(CC)CCn1c(=O)n(-c2ccc(Cl)cc2)c(=O)c2c3c(sc21)CN(C)CC3	i	i	i	i	i
O=C(NCc1ccccc1)C12CN(Cc3ccccc3)CC1C(c1cccc([N+](=O)[O-])c1)=NO2 (centres undefined)	i	i	i	i	i
CC(C)(C)C#CC(CCc1ccccc1)OS(N)(=O)=O (centres undefined)	i	i	i	i	i
O=C(CSc1nc(=O)n(CCCN2CCOCC2)c2c1CCCC2)Nc1cccc(Cl)c1	i	i	i	i	i
Cc1ccc2oc(C(=O)NCC(c3ccco3)N(C)C)c(C)c2c1 (centres undefined)	i	i	-6*	i	i
COc1ccc(-c2n[nH]c(=S)n2-c2ccccc2C)cc1	i	i	i	i	i
CCC(=O)Nc1nc2ccccc2n1CCN(CC)CC	i	11*	i	i	i
COc1ccc(/C=N/n2c(SC)nnc2-c2ccccc2)cc1C	i	34*	i	i	i
NC(=O)c1nsc(C(=O)N(Cc2ccco2)C(C(=O)NCC2CCCO2)c2ccc(O)cc2)c1N (centres undefined)	i	i	i	i	i
O=C1S/C(=C\c2ccc(O)c([N+](=O)[O-])c2)C(=O)N1c1ccccc1Cl	i	i	-10*	i	i
COC(=O)C1=C(C)N=c2s/c(=C3\C(=O)Nc4ccccc43)c(=O)n2C1c1ccccc1 (centres undefined)	i	i	i	-5.9*	i
Fc1ccccc1N1CCN(C(c2ccccn2)c2nnnn2C2CCCCC2)CC1 (centres undefined)	i	i	i	i	i
O=C(Nc1ccccc1)C1=C[C@H](c2csc3ccccc23)C[C@H](OCc2ccc(CO)cc2)O1	i	14*	i	i	i
COc1ccc(C2NCCc3c2[nH]c2ccccc32)cc1CN1CCc2cc(OC)c(OC)cc2C1C (centres undefined)	i	i	-8*	i	47*
SMILES	TRPC6 act	TRPC4 potent	TRPC4 block	TRPC6 inh	TRPC4 act
O=S(=O)(c1ccc(Oc2ccc(Br)cc2)cc1)N1CCOCC1	i	17*	i	i	i
O=C(NNC(=S)NC(=O)c1ccccc1[N+](=O)[O-])c1ccc(Cl)cc1Cl	i	i	i	i	49*
O=C(N/N=C/c1ccc([N+](=O)[O-])s1)c1ccccc1Br	i	i	i	i	i
CCOC(=O)c1sc2nc(CSc3ccccc3)nc(NCCN(C)C)c2c1C	i	i	-5*	i	i
NCC(c1ccc(Cl)cc1Cl)c1c[nH]c2ccccc12 (centres undefined)	i	26*	i	i	i
CN(C)CCNc1ccc(Cl)cc1[N+](=O)[O-]	i	21*	i	i	i
CCCCNCCOc1ccccc1-c1ccccc1	i	i	-6*	i	i
O=C(CNS(=O)(=O)c1c(Cl)cccc1Cl)N1CCCCCC1	i	i	i	i	i
Cc1cccn2c(=O)c3cc(C(=O)NCC4CCCO4)c(=N)n(CCN4CCOCC4)c3nc12 (centres undefined)	i	i	i	i	i
O=C(O)CCn1c(SCCOc2ccccc2)nc2ccccc21	i	i	i	i	i
Cc1cc(C)cc(C(=O)N(CCc2ccccc2)C2CC3CCC(C2)N3C)c1 (centres undefined)	i	i	i	i	i
CCN(CC(=O)Nc1ccc2c(c1)OCCO2)C(=O)/C=C/c1cccc(Br)c1	i	i	i	i	i
Cc1ccc(C2(CCNC(C)c3cccs3)CCOC(C(C)C)C2)cc1 (centres undefined)	i	i	i	i	44*
CN(C)S(=O)(=O)c1ccc(Cl)c(C(=O)NC2CCN(Cc3ccccc3)C2)c1 (centres undefined)	i	19*	i	i	i
O=C(Nc1ccccc1N1CCCCC1)C1CCN(C(=O)c2ccc(Cl)cc2)CC1	i	i	i	i	i
COc1cc(CN2CCCC(C(=O)Nc3ccccc3Oc3cccnc3)C2)ccc1F (centres undefined)	i	i	i	i	i
COC(=O)CCC(=O)Nc1nnc(C(F)(F)F)s1	i	i	i	i	i
O=C(COc1ccc(Cl)cc1)Nc1ccc(C(=O)O)cc1NC(=O)COc1ccc(Cl)cc1	i	i	-6*	i	i
COC(=O)c1sc(NC(=O)c2cc(-c3ccccc3)nc3ccccc23)c(C#N)c1C	i	13*	i	i	i
